# Source: PubChem BioAssay AID504382 (The Scripps Research Institute Molecular Screening Center, 2011)
# The campaign covered roughly 2,500 compounds. About 460 (18%) were called active. Not all results are given here. Values without a mark were called inactive.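 Rule for the calls: active = mean activation above a cutoff of low control average plus 3 SD from the earlier screen (cut at about 12% in these data); inactive = the rest.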
# Experiment: compound fluorescence interference without thin filaments, confirmation, artefact control for cardiac RTF calcium sensitizer project, biochemical (AID 504382)
# Settings: IANBD fluorescence interference counterscreen, buffer, EC20 Ca2+; at 7.2 µM; stronger effect = higher value; scaled: EC20 calcium 0, EC100 calcium 100
# Summary of the method: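 Technique: fluorescence, 480/540 nm / Medium: MOPS-based buffer with KCl, MgCl2, EGTA, NTA, DTT, pH 7.2 / Probe or stimulus: calcium at EC20 level, 0.472 mM final / Repeats: triplicate wells per compound / Times: 15 min compound exposure at 25 °C / Measure: compound fluorescence interference relative to control well signal range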
row,SMILES,fluorescence artifact activation
1,O=C(c1ccccc1C(=O)N1CCN(c2ccccc2)CC1)N1CCN(c2ccccc2)CC1,-0.08%
2,COc1cc(NC(=O)C2CCCCN2)ccc1OCC(C)C (centres undefined),2.06%
3,OCCN=C1CCCc2c1[nH]c1ccc(Cl)cc21,0.44%
4,COc1cccc(OC)c1C(=O)NNC(=O)c1ccccc1-n1cccc1,-0.01%
5,CCOC(=O)c1c(NC(=O)c2ccno2)c2cc([N+](=O)[O-])ccc2n1C,0%
6,CCOC(=O)CN1C(=O)N[C@@H](c2cccc(C(F)(F)F)c2)C(C(=O)OC)=C1C,0.03%
7,Cc1ccc(NC(=O)c2cc(S(=O)(=O)N3CCCCC3)ccc2N2CCOCC2)cc1S(=O)(=O)N(C)C,0.83%
8,O=C(CNC(=O)c1cccc(Cl)c1)N/N=C/c1cccnc1,0.03%
9,O=c1oc2cc(O)ccc2cc1-c1nc2c(s1)CCc1ccccc1-2,0.02%
10,COC(=O)CCC(=O)OC1(C)C(=O)C=C2C=C(C3CC3)N(c3cccc(C#N)c3)C=C2C1=O (centres undefined),-0.02%
11,CN(C)c1ccc(/C=C/C(=O)c2cc(Cl)ccc2O)cc1,0.19%
12,Cc1ccc(S(=O)(=O)NC(C)(C)CN2CCC(Cc3ccccc3)CC2)cc1,3.9%
13,O=C(OCCN1C(=O)c2cccc3c(N4CCOCC4)ccc(c23)C1=O)c1ccccc1Cl,0.47%
14,CCN(CC)CCN1C(=O)c2cccc3cc(N)cc(c23)C1=O,24.6% (active)
15,Cc1ccc(C2C(C(=O)c3cccs3)=C(O)C(=O)N2c2nnc(C)s2)cc1 (centres undefined),17.5% (active)
16,COc1cc(/C=C2\SC(=Nc3ccc(Cl)c(C(=O)O)c3)NC2=O)c(Br)c(Br)c1O,17.6% (active)
17,CC(=O)NC(Cc1ccc(F)c(F)c1)C(=O)NC1CCN(S(=O)(=O)c2ccc(C)cc2)CC1 (centres undefined),-0.07%
18,CN1CCC[C@@H]1CCNC(=O)c1cccc2c1C(=O)c1ccc(N3CCCC3)cc1S2(=O)=O,-0.09%
19,N#C/C(=C/c1ccc(N2CCCCCC2)o1)c1ccc(Cl)cc1,12.3% (active)
20,CCN(CC)C(=O)C(=O)c1c(-c2ccccc2)[nH]c2ccccc12,6.52%
21,CC(=O)Nc1ccc(N=Cc2nc(-c3ccc(C)cc3)oc2O)cc1,8.23%
22,CCC12CN3CCN(CC(C3)/C1=N\NC(=O)Nc1ccccc1)C2,-0.04%
23,O=C(O)c1ccc2c(c1)S(=O)(=O)c1ccccc1C2=O,0.03%
24,COc1cc2c(cc1[N+](=O)[O-])-c1ccccc1C2,70.4% (active)
25,COc1ccc(C)cc1NC(=O)C12CCC(C)(C(=O)O1)C2(C)C (centres undefined),6.57%

row,SMILES,fluorescence artifact activation
1,O=C(NCCNC(=O)c1cccs1)c1ccco1,10.5%
2,O=C(O)CSc1ncnc2scc(-c3ccc(Br)cc3)c12,0.71%
3,CC(C)(C)C(=O)c1sc2nc(-c3cccs3)cc(C(F)(F)F)c2c1N,0.13%
4,CCN(CC)c1ccc(/C=C2/SC(=O)N(C(C)C)C2=O)o1,8.25%
5,CC(=O)Nc1ccc(SCC(=O)NNC(=O)CN(C)S(=O)(=O)c2ccc(C)cc2)cc1,70.4% (active)
6,Cc1cc(NC(=O)CN2C(=O)[C@@H]3[C@H](C2=O)[C@@H]2C[C@H]3C(Br)C2Br)no1 (some centres undefined),19.4% (active)
7,CCN(CC)c1ccc2c(c1)oc(=O)c1c(Cl)cc(=O)oc12,21.4% (active)
8,c1ccc2c(c1)CCCN2Cc1nnnn1CC1CCCO1 (centres undefined),0.36%
9,O=c1cc2c(c(-c3ccccc3)n1Cc1ccccc1)[C@H](CCO)NC2,0.32%
10,COc1ccc(/C=N/Nc2ncc(C(F)(F)F)cc2Cl)cc1OC,-0.02%
11,CC(=O)Nc1ccc2cc3ccc(NC(C)=O)cc3nc2c1,11.6%
12,O=C1C=C(NCc2ccco2)CC(c2ccc(Cl)cc2)C1 (centres undefined),0.31%
13,C=CCNc1oc(COc2ccc(C)cc2)nc1C#N,3.74%
14,O=C(Cn1c(=O)oc2cc(S(=O)(=O)N3CCCC3)ccc21)N1CCc2ccccc2C1,0.09%
15,O=C(CO/N=C/c1ccccc1OC(F)F)NCc1cccs1,16.6% (active)
16,COc1ccc(/C(C)=N/N2C(=O)c3ccccc3NC2c2ccc(O)c(OC)c2)cc1 (centres undefined),0.69%
17,CCCn1c(N2CCN(CC(=O)c3c[nH]c4ccccc34)CC2)nc2c1c(=O)[nH]c(=O)n2C,0.12%
18,Cc1ccc(-c2nc(NC(=O)CSc3cc(C)c4ccccc4n3)ns2)cc1,0.03%
19,Cc1ccc(-n2nnnc2C(=Cc2ccc(N(C)C)cc2)c2nnnn2-c2ccc(C)cc2)cc1,0.09%
20,CC/C(=C/c1sc2ccccc2[n+]1CC)SC,2.16%
21,COc1ncnc2c1N=C1CC(C)(C)CC(N)=C1S2,17.8% (active)
22,O=C(CSCc1c(F)cccc1Cl)Nc1ccccc1C(=O)N1CCOCC1,2.06%
23,CN1C(=O)/C(=C\C=C2/CCCN2C)N(C)C1=S,56.9% (active)
24,Cc1cccn2c(=O)c(/C=C3\SC(=S)N(CC(C)C)C3=O)c(NCCCOC(C)C)nc12,17.1% (active)
25,CCN(CC)S(=O)(=O)c1ccc2[nH]c(=O)[nH]c2c1,0.38%

row,SMILES,fluorescence artifact activation
1,O=C(Nc1cc2c3c(c1)CC(=O)N3CCC2)C1CC1,0.03%
2,COc1ccc(C2c3ccc(O)cc3Oc3ncn(Cc4ccccc4)c(=N)c32)cc1OC (centres undefined),0.06%
3,Cc1cc(S(=O)(=O)NC(C)C)ccc1OCC(=O)NCc1ccccc1,0.08%
4,CCOc1ccc(CCNC(=O)c2ccc(CNS(=O)(=O)c3ccccc3)cc2)cc1OCC,0.06%
5,CCO[C@@H]1OC(C(=O)O)=C[C@H](c2coc3ccccc3c2=O)[C@H]1CCCO,1.71%
6,CC1(C)CC2(CCCN(C(=S)Nc3ccccc3)C2)CCO1 (centres undefined),0.12%
7,COc1cc2cc(CN(Cc3cccnc3)C(=O)NCc3ccccc3)c(=O)[nH]c2cc1OC,116% (active)
8,CN(C)NC(=O)c1ccc([N+](=O)[O-])s1,7.24%
9,CN(C)c1ccc(/C=C2\SC(=O)N(CC(O)Cn3c4ccccc4c4ccccc43)C2=O)cc1 (centres undefined),5.59%
10,N#CC(C(=O)NCc1ccccc1)c1nc2ccccc2nc1N1CCCC1 (centres undefined),-0.08%
11,Cc1ccc(-c2nc(C)sc2CC(=O)O)cc1,14.7% (active)
12,O=S1(=O)CCOC[C@H](CC2CCCCC2)N1Cc1ccccc1,0.05%
13,CCC1SC(=Nc2cccc(C)c2)NC1=O (centres undefined),50% (active)
14,CCc1ccc(/C=N/n2c(C)cc(C)c(C#N)c2=O)cc1,0.12%
15,COC(=O)c1cc(-c2cccc(OC)c2)n[nH]1,1.23%
16,COC(=O)c1ccc(NC(=O)c2snnc2-c2ccccc2)cc1,1.82%
17,COc1cc(OC)c(C(=O)OC(C)C(=O)Nc2cccc(C(F)(F)F)c2)cc1OC (centres undefined),1.83%
18,C=CCOc1ccc(Br)cc1CNCC,6.82%
19,O=C(NC1CC1)c1cccc2c1C(=O)c1ccc(N3CCC(Cc4ccccc4)CC3)cc1S2(=O)=O,-0.05%
20,C=CCn1cccc(C(=O)Nc2ccc(OC)c(Cl)c2)c1=O,0.54%
21,O=C(NCc1csc2ccccc12)Nc1cc(Cl)cc(Cl)c1,0.06%
22,CCCNC(=O)Cn1c(=O)/c(=C/c2ccc(-c3ccc([N+](=O)[O-])cc3)o2)s/c1=C\C(=O)C(C)(C)C,10.3%
23,CC1CCCCC1NS(=O)(=O)CCNC(=O)c1ccccc1 (centres undefined),-0.01%
24,O=c1c(/C=N/Nc2ccccc2)c(Sc2nnnn2-c2ccccc2)nc2ccccn12,-0.06%
25,COC(=O)c1ccccc1NC(=O)[C@@H]1CCC(=O)N1C1OC(=O)c2c1ccc(OC)c2OC (some centres undefined),0.09%

row,SMILES,fluorescence artifact activation
1,CCC1Oc2ccc(C)cc2N(CC(=O)NCc2cccs2)C1=O (centres undefined),-0.08%
2,O=C(NN1C(=O)/C(=C/c2ccc(O)cc2)SC1=S)c1ccccc1O,0.14%
3,CCN(CC)c1ccc2cc(-c3nc(-c4cc5ccccc5oc4=O)cs3)c(=O)oc2c1,-0.03%
4,CN(C)c1ccc(/C=C2\SC(=S)N(Nc3ncc(C(F)(F)F)cc3Cl)C2=O)cc1,1.93%
5,CC[C@@]1(O)C(=O)OCc2c1cc1n(c2=O)Cc2cc3c(CN(C)C)c(O)ccc3nc2-1,6.14%
6,CCOC(=O)C(=O)Nc1nnc(COc2ccccc2)s1,-0.01%
7,O=C(/C=C/c1cn(CC(O)CN2CCCCCC2)c2ccccc12)c1cccs1 (centres undefined),5.69%
8,O=C1c2cccc3c(N4CCCCC4)ccc(c23)C(=O)N1c1ccccc1O,-0.03%
9,O=C(N/C(=C/c1cn(-c2ccccc2)nc1-c1ccccc1)C(=O)N1CCOCC1)c1ccc(Cl)cc1Cl,3.44%
10,COC(=O)[C@H](C)NC(=O)c1cc2c(cn1)[nH]c1ccccc12,0.32%
11,Cc1cc(/C=C2/C(=O)N(C)C(=S)N2C)ccc1N1CCCC1,23.6% (active)
12,CCC1OC23CCCCC2C(C#N)(C(=N)O3)C1(C#N)C#N (centres undefined),0.21%
13,COc1cc(/C=C(\C#N)c2nc3ccccc3s2)ccc1OCC(=O)Nc1ccccc1,36.6% (active)
14,CCOc1ccc(-n2c(SCC(=O)Nc3ccc(OC)cc3OC)nc3c(c2=O)SCC3)cc1,0.76%
15,Oc1cccc(Nc2nc(O)c(/C=C3\C=Nc4ccccc43)s2)c1,43% (active)
16,COc1ccccc1NCC(=O)NC(=O)NC1CCCCC1,0.02%
17,Cc1occc1C(=O)N=Nc1c(O)n(C)c2ccccc12,2.27%
18,Cc1cc([N+](=O)[O-])nn1CC(=O)Nc1c(C)n(C)n(-c2ccccc2)c1=O,3.39%
19,CCOC(=O)C(CCCCCCC(NC(C)=O)(C(=O)OCC)C(=O)OCC)(NC(C)=O)C(=O)OCC,-0.02%
20,CC(C(=O)N1CCc2ccccc2C1)N1C(=O)c2ccccc2C1=O (centres undefined),0.12%
21,CN(/N=C/c1ccc(N(C)C)cc1)C1=NS(=O)(=O)c2ccccc21,6.25%
22,O=C(COC(=O)C1CCC(=O)N1)Nc1ccc(Oc2ccccc2)cc1 (centres undefined),0.14%
23,COc1cccc(/C=N/Nc2nnc3c(n2)[nH]c2ccccc23)c1OC,0.23%
24,O=C(Nc1ccc2c(c1)OCCO2)c1cccc(Cl)c1Cl,13.6% (active)
